Data published in ChEMBL document CHEMBL1138505, “Engineered apoptosis-inducing peptides with enhanced mitochondrial localization and potency” (J Med Chem, 2009).
Each block holds one molecule with its values, some of them ahead of it. Calls of active or inactive are those of the source. The calls are words filed in the database; no cut-off is given here.

Experiments:
[1] = Octanol-water partition coefficient, log P at pH 7.4; format: physicochemical
Outline: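 Thiazole orange-labelled peptides were partitioned between 1-octanol and 10 mM Tris, pH 7.4. LogP is the mean with sd of three trials.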

[2] = Cytotoxicity against human KS1767 cells assessed as dehydrogenase activity after 48 hrs by […]; format: functional; conditions: KS1767, 48 h, read-out: LC50 (the source's name)
Outline: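 KS1767 cells were kept in DMEM with 10% FBS. Integrin-homing (CNGRC) peptide conjugates were incubated over a concentration range for 48 h in OPTI-MEM with 2% FBS. Death was read by Sytox Red viability staining and CCK-8 dehydrogenase activity, and LC50 was determined.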

[3] = system: MDA-MB-231; test: Cytotoxicity against human MDA-MB-231 cells assessed as dehydrogenase activity after 48 hrs by […]; format: functional; conditions: MDA-MB-231, 48 h, read-out: LC50 (the source's name)
[4] = system: MDA-MB-231; test: Specificity index, ratio of LC50 for human MDA-MB-231 cells to LC50 for human KS1767 cells; format: functional
[5] = system: HeLa; test: Cytotoxicity against human HeLa cells assessed as dehydrogenase activity after 24 hrs by […]; format: functional; conditions: read-out: LC50 (the source's name)
Outline: (§1)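 Cells grown in MEM with 10% FBS at 37 °C, 5% CO2 (MCF7 also given 0.01 mg/mL insulin). Unlabeled peptides were applied over a concentration range for 24 h in OPTI-MEM with 2% FBS. Cell death was scored by Sytox Red staining for loss of plasma membrane integrity and by CCK-8 dehydrogenase activity, and LC50 was determined.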

[6] = system: FaDu; test: Cytotoxicity against human FADU cells assessed as dehydrogenase activity after 24 hrs by […]; format: functional; conditions: read-out: LC50 (the source's name); outline: as §1
[7] = system: MCF7; test: Cytotoxicity against human MCF7 cells assessed as dehydrogenase activity after 24 hrs by […]; format: functional; conditions: MCF7, 24 h, read-out: LC50 (the source's name); outline: as §1
[8] = Cytotoxicity against human MRC5 cells assessed as dehydrogenase activity after 24 hrs by […]; format: cell-based; conditions: read-out: LC50; outline: as §1
[9] = system: DU-145; test: Cytotoxicity against human DU145 cells assessed as dehydrogenase activity after 24 hrs by […]; format: functional; conditions: DU-145, 24 h, read-out: LC50 (the source's name); outline: as §1
[10] = Toxicity in human RBC assessed as hemolytic activity after 2 hrs; format: cell-based, Erythrocyte; conditions: red blood cells
Outline: (§2)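 In the red blood cell lysis assay, percent lysis was normalised to melittin ([…]) as 100% lysis and PBS as 0%. HC50 is the concentration giving 50% hemolysis. The minimal hemolytic concentration is the peptide level giving 10% hemolysis.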

[11] = Toxicity in human RBC assessed as minimum drug level required for 10% hemolysis after 2 hrs; format: cell-based; conditions: erythrocyte; outline: as §2
[12] = Toxicity in mouse liver mitochondria assessed as minimum drug level required for mitochondrial disruption; conditions: in vitro
[13] = system: HeLa; test: Cytotoxicity against human HeLa cells assessed as swelling and disruption of mitochondria at LC50 of 2.5 uM after 30 mins by fluorescence imaging using DAPI nuclear staining; format: functional, cell-based
[14] = system: HeLa; test: Cytotoxicity against human HeLa cells assessed as swelling and disruption of mitochondria at LC50 of 2.5 uM after 30 mins by transmission electron microscopy; format: functional, cell-based
[15] = system: HeLa; test: Cytotoxicity against human HeLa cells assessed as swelling and disruption of mitochondria at LC50 of 2.5 uM after 30 mins by calcein-AM release and quenching assay; format: functional, cell-based
[16] = system: HeLa; test: Cytotoxicity against human HeLa cells assessed as loss of plasma membrane integrity at LC50 of 2.5 uM by sytox red staining-based flow cytometry; format: functional, cell-based
[17] = system: HeLa; test: Induction of apoptosis in human HeLa cells assessed as increase in DNA fragmentation at 2.5 uM by TUNEL assay; format: functional, cell-based; conditions: TDE = time-dependent effect
Outline: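 HeLa cells were treated with 2.5 µM peptide and sampled over time. DNA fragmentation in fixed, washed cells was detected by TUNEL using the APO-BrdU kit per the manufacturer.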

[18] = system: HeLa; test: Induction of apoptosis in human HeLa cells assessed as caspase 3 activation at 2.5 uM; format: functional, cell-based
Outline: (§3)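 After peptide treatment, HeLa cells were trypsinized, pelleted and washed. They were then stained either with FITC anti-activated caspase 3 or with anti-activated caspase 9 plus an anti-goat AlexaFluor 555 secondary. Cells were washed again and read by flow cytometry. Staurosporine-treated cells served as the positive control.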

[19] = system: HeLa; test: Induction of apoptosis in human HeLa cells assessed as caspase 9 activation at 2.5 uM; format: functional, cell-based; outline: as §3
[20] = system: HeLa; test: Cytotoxicity against human HeLa cells assessed as loss of mitochondrial membrane integrity at LC50 of 2.5 uM by flow cytometry

- logD [1]: -2.52
Structure (SMILES): C[C@@H](NC(=O)[C@@H](Cc1ccccc1)NC(=O)[C@H](N)CCCCN)C(=O)N[C@H](CCCCN)C(=O)N[C@H](Cc1ccccc1)C(=O)N[C@H](C)C(=O)N[C@H](CCCCN)C(=O)N[C@H](CCCCN)C(=O)N[C@H](Cc1ccccc1)C(=O)N[C@H](C)C(=O)N[C@H](CCCCN)C(=O)N[C@H](Cc1ccccc1)C(=O)N[C@H](C)C(=O)N[C@H](CCCCN)C(=O)O

Structure (SMILES): CC(C)C[C@@H](NC(=O)[C@@H](CCCCN)NC(=O)[C@H](CS)NC(=O)[C@H](CCCNC(=N)N)NC(=O)CNC(=O)[C@H](CC(N)=O)NC(=O)[C@@H](N)CS)C(=O)N[C@H](C)C(=O)N[C@H](CCCCN)C(=O)N[C@H](CC(C)C)C(=O)N[C@H](C)C(=O)N[C@H](CCCCN)C(=O)N[C@H](CCCCN)C(=O)N[C@H](CC(C)C)C(=O)N[C@H](C)C(=O)N[C@H](CCCCN)C(=O)N[C@H](CC(C)C)C(=O)N[C@H](C)C(=O)N[C@H](CCCCN)C(=O)O
- CC50 [2]: 63 µM
- CC50 [3]: 144 µM
- Ratio [4]: 2.3

Structure (SMILES): CCCCCC[C@@H](NC(=O)[C@H](N)CCCCN)C(=O)N[C@H](C)C(=O)N[C@H](CCCCN)C(=O)N[C@H](CCCCCC)C(=O)N[C@H](C)C(=O)N[C@H](CCCCN)C(=O)N[C@H](CCCCN)C(=O)N[C@H](CCCCCC)C(=O)N[C@H](C)C(=O)N[C@H](CCCCN)C(=O)N[C@H](CCCCCC)C(=O)N[C@H](C)C(=O)N[C@H](CCCCN)C(=O)O
- CC50 [5]: 2.5 µM
- CC50 [6]: 2.8 µM
- CC50 [7]: 2.2 µM
- CC50 at 24 h [8]: 2.8 µM
- CC50 [9]: 2 µM
- HC50 at 2 h [10]: 31 µM
- Activity [11]: 8 µM
- Activity [12]: 2.5 µM

Structure (SMILES): CC(C)CC(NC(=O)C(N)CCCCN)C(=O)NC(C)C(=O)NC(CCCCN)C(=O)NC(CC(C)C)C(=O)NC(C)C(=O)NC(CCCCN)C(=O)NC(CCCCN)C(=O)NC(CC(C)C)C(=O)NC(C)C(=O)NC(CCCCN)C(=O)NC(CC(C)C)C(=O)NC(C)C(=O)NC(CCCCN)C(=O)O (racemic)
- CC50 [5]: 160 µM
- HC50 at 2 h [10]: > 100 µM
- Activity [11]: > 100 µM
- Activity [12]: 200 µM

Structure (SMILES): CC(C)C[C@@H](NC(=O)[C@H](N)CCCCN)C(=O)N[C@H](C)C(=O)N[C@H](CCCCN)C(=O)N[C@H](CC(C)C)C(=O)N[C@H](C)C(=O)N[C@H](CCCCN)C(=O)N[C@H](CCCCN)C(=O)N[C@H](CC(C)C)C(=O)N[C@H](C)C(=O)N[C@H](CCCCN)C(=O)N[C@H](CC(C)C)C(=O)N[C@H](C)C(=O)N[C@H](CCCCN)C(=O)O
- logD [1]: -2.3
- CC50 [5]: 350 µM
- CC50 [6]: > 200 µM
- CC50 [7]: > 300 µM
- CC50 at 24 h [8]: > 200 µM
- CC50 [9]: > 300 µM
- HC50 at 2 h [10]: > 100 µM
- Activity [11]: > 100 µM
- Activity [12]: 200 µM

Structure (SMILES): C[C@@H](NC(=O)[C@@H](CC1CCCCC1)NC(=O)[C@@H](CCCCN)NC(=O)[C@H](CS)NC(=O)[C@H](CCCNC(=N)N)NC(=O)CNC(=O)[C@H](CC(N)=O)NC(=O)[C@@H](N)CS)C(=O)N[C@H](CCCCN)C(=O)N[C@H](CC1CCCCC1)C(=O)N[C@H](C)C(=O)N[C@H](CCCCN)C(=O)N[C@H](CCCCN)C(=O)N[C@H](CC1CCCCC1)C(=O)N[C@H](C)C(=O)N[C@H](CCCCN)C(=O)N[C@H](CC1CCCCC1)C(=O)N[C@H](C)C(=O)N[C@H](CCCCN)C(=O)O
- CC50 [2]: 7 µM
- CC50 [3]: 17 µM
- Ratio [4]: 2.7

Structure (SMILES): C[C@@H](NC(=O)[C@@H](CC1CCCCC1)NC(=O)[C@H](N)CCCCN)C(=O)N[C@H](CCCCN)C(=O)N[C@H](CC1CCCCC1)C(=O)N[C@H](C)C(=O)N[C@H](CCCCN)C(=O)N[C@H](CCCCN)C(=O)N[C@H](CC1CCCCC1)C(=O)N[C@H](C)C(=O)N[C@H](CCCCN)C(=O)N[C@H](CC1CCCCC1)C(=O)N[C@H](C)C(=O)N[C@H](CCCCN)C(=O)O
- logD [1]: -1.73
- CC50 [5]: 2.3 µM
- CC50 [6]: 3.3 µM
- CC50 [7]: 2 µM
- CC50 at 24 h [8]: 5.8 µM
- CC50 [9]: 2 µM
- HC50 at 2 h [10]: > 42 µM
- Activity [11]: 9 µM
- Activity [13]: Active
- Activity [14]: Active
- Activity [15]: Active
- Activity [16]: Active
- Activity [17]: tde
- Activity [18]: Active
- Activity [19]: Active
- Activity [12]: 1.3 µM
- Activity [20]: Active

Structure (SMILES): CCCCCCC(NC(=O)C(N)CCCCN)C(=O)NC(C)C(=O)NC(CCCCN)C(=O)NC(CCCCCC)C(=O)NC(C)C(=O)NC(CCCCN)C(=O)NC(CCCCN)C(=O)NC(CCCCCC)C(=O)NC(C)C(=O)NC(CCCCN)C(=O)NC(CCCCCC)C(=O)NC(C)C(=O)NC(CCCCN)C(=O)O (racemic)
- CC50 [5]: 3.7 µM
- HC50 at 2 h [10]: > 100 µM
- Activity [11]: > 100 µM
- Activity [12]: 3.1 µM

Structure (SMILES): CC(NC(=O)C(CC1CCCCC1)NC(=O)C(N)CCCCN)C(=O)NC(CCCCN)C(=O)NC(CC1CCCCC1)C(=O)NC(C)C(=O)NC(CCCCN)C(=O)NC(CCCCN)C(=O)NC(CC1CCCCC1)C(=O)NC(C)C(=O)NC(CCCCN)C(=O)NC(CC1CCCCC1)C(=O)NC(C)C(=O)NC(CCCCN)C(=O)O (racemic)
- CC50 [5]: 6.5 µM
- HC50 at 2 h [10]: > 100 µM
- Activity [11]: > 100 µM
- Activity [12]: 6.3 µM
